Experimental data taken from ChEMBL document CHEMBL1629527, “In vitro antifungal activities of bis(alkylpyridinium)alkane compounds against pathogenic yeasts and molds” (Antimicrob Agents Chemother, 2010).

Key:
[1] = Antifungal activity against Exophiala jeanselmei 03-200268 after 48 to 72 hrs; assay type: functional
Method in brief: (§1)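 CLSI M38-A2 broth microdilution for molds in RPMI 1640 with L-glutamine and no bicarbonate, buffered with 0.165 M MOPS to pH 7.0. Compounds were dissolved in water and tested at 0.175–87.5 μM final, 35°C, up to 7 days. MIC was read visually as 100% inhibition versus growth control. For MFC, clear wells were plated on SDA and the lowest concentration with no colonies taken. Each isolate was run in duplicate, two independent experiments.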

Exophiala spinifera [2] = assay: Antifungal activity against Exophiala spinifera 03-200803 after 48 to 72 hrs; assay type: functional; method in brief: as §1
Rhizopus arrhizus [3] = assay: Antifungal activity against Rhizopus oryzae 05-203111 after 48 to 72 hrs; assay type: functional
Method in brief: (§2)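 After the broth microdilution MIC read, suspension from every well without visible growth was plated onto Sabouraud dextrose agar and incubated at 35°C, up to 7 days for molds. MFC was taken as the lowest drug concentration with no colonies.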

Aspergillus terreus [4] = assay: Antifungal activity against Aspergillus terreus 05-202844 after 48 to 72 hrs; assay type: functional
Method in brief: (§3)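 MFC: after the MIC read, 30-μl aliquots from each well without visible growth were plated onto Sabouraud dextrose agar and incubated at 35°C. Reading was at 48–72 h for yeasts and up to 7 days for molds. MFC was the lowest concentration with no colonies.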

Lomentospora prolificans [5] = assay: Antifungal activity against Scedosporium prolificans 05-203060 after 48 to 72 hrs; assay type: functional; method in brief: as §1
Exophiala spinifera [6] = assay: Antifungal activity against Exophiala spinifera 03-200803 after 24 to 72 hrs by broth microdilution method; assay type: functional
Method in brief: (§4)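 Mold isolates subcultured on potato dextrose agar, then tested by CLSI M38-A2 broth microdilution in RPMI 1640 (L-glutamine, no bicarbonate) buffered to pH 7.0 with 0.165 M MOPS. Compounds were dissolved in water and tested at a final 0.175–87.5 μM. Plates were incubated at 35°C. MIC was read visually as the lowest concentration giving 100% inhibition versus the growth control. Each isolate was run in duplicate in two independent experiments.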

Fusarium solani = assay: Antifungal activity against Fusarium solani 04-203102 after 24 to 72 hrs by broth microdilution method; assay type: functional; method in brief: as §4
[7] = Antifungal activity against Paecilomyces lilacinus 05-200601 after 24 to 72 hrs by broth microdilution method; assay type: functional; conditions: Purpureocillium lilacinum; method in brief: as §4
Rhizopus arrhizus [8] = assay: Antifungal activity against Rhizopus oryzae 05-203111 after 24 to 72 hrs by broth microdilution method; assay type: functional; method in brief: as §4
Candida parapsilosis [9] = assay: Antifungal activity against Candida parapsilosis ATCC 22019 after 48 to 72 hrs; assay type: functional; conditions: Lodderomyces parapsilosis; method in brief: as §3
Aspergillus fumigatus [10] = assay: Antifungal activity against Aspergillus fumigatus 05-203114 after 24 to 72 hrs by broth microdilution method; assay type: functional
Method in brief: (§5)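 Broth microdilution MIC per CLSI M27-A3 (yeasts) or M38-A2 (molds). RPMI 1640 with L-glutamine, without bicarbonate, buffered to pH 7.0 with 0.165 M MOPS. Final test range for the compounds was 0.175–87.5 μM. Incubation at 35°C with visual reading at 24–72 h. MIC was the lowest concentration giving 100% inhibition versus the growth control (azoles 50% or 100%, by organism). Each isolate was run in duplicate in two independent experiments.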

Aspergillus flavus [11] = assay: Antifungal activity against Aspergillus flavus ATCC 204304 after 24 to 72 hrs by broth microdilution method; assay type: functional; method in brief: as §5
Aspergillus flavus [12] = assay: Antifungal activity against Aspergillus flavus 05-203758 after 24 to 72 hrs by broth microdilution method; assay type: functional; method in brief: as §5
Aspergillus terreus [13] = assay: Antifungal activity against Aspergillus terreus 05-202844 after 24 to 72 hrs by broth microdilution method; assay type: functional; method in brief: as §5
Lomentospora prolificans [14] = assay: Antifungal activity against Scedosporium prolificans 05-203060 after 24 to 72 hrs by broth microdilution method; assay type: functional; method in brief: as §4
Scedosporium apiospermum [15] = assay: Antifungal activity against Scedosporium apiospermum 05-203100 after 24 to 72 hrs by broth microdilution method; assay type: functional; method in brief: as §4
[16] = tested on: Cunninghamella bertholletiae; assay: Antifungal activity against Cunninghamella bertholletiae 99-12187 after 24 to 72 hrs by broth microdilution method; assay type: functional; method in brief: as §5
Lichtheimia corymbifera = assay: Antifungal activity against Absidia corymbifera 04-200170 after 24 to 72 hrs by broth microdilution method; assay type: functional; method in brief: as §5
Aspergillus fumigatus [17] = assay: Antifungal activity against Aspergillus fumigatus ATCC 204305 after 24 to 72 hrs by broth microdilution method; assay type: functional; method in brief: as §5
[18] = tested on: Cryptococcus gattii species complex; assay: Antifungal activity against Cryptococcus gattii 05-200122 after 24 to 72 hrs by broth microdilution method; assay type: functional, Cryptococcus bacillisporus; method in brief: as §5
Cryptococcus neoformans [19] = assay: Antifungal activity against Cryptococcus neoformans 05-202523 after 24 to 72 hrs by broth microdilution method; assay type: functional; method in brief: as §5
Cryptococcus neoformans [20] = assay: Antifungal activity against Cryptococcus neoformans ATCC 90112 after 24 to 72 hrs by broth microdilution method; assay type: functional; method in brief: as §5
Candida tropicalis = assay: Antifungal activity against Candida tropicalis 04-202361 after 24 to 72 hrs by broth microdilution method; assay type: functional; method in brief: as §5
Nakaseomyces glabratus [21] = assay: Antifungal activity against Candida glabrata 04-202345 after 24 to 72 hrs by broth microdilution method; assay type: functional; method in brief: as §5
Candida parapsilosis [22] = assay: Antifungal activity against Candida parapsilosis 04-202398 after 24 to 72 hrs by broth microdilution method; assay type: functional; conditions: Lodderomyces parapsilosis; method in brief: as §5
Pichia kudriavzevii [23] = assay: Antifungal activity against Candida krusei ATCC 9258 after 24 to 72 hrs by broth microdilution method; assay type: functional; method in brief: as §5
Pichia kudriavzevii [24] = assay: Antifungal activity against Candida krusei 04-202328 after 24 to 72 hrs by broth microdilution method; assay type: functional; method in brief: as §5
Candida parapsilosis [25] = assay: Antifungal activity against Candida parapsilosis ATCC 22019 after 24 to 72 hrs by broth microdilution method; assay type: functional; conditions: Lodderomyces parapsilosis; method in brief: as §5
Pichia kudriavzevii [26] = assay: Antifungal activity against Candida krusei ATCC 6258 after 24 to 72 hrs by broth microdilution method; assay type: functional; method in brief: as §5
Candida albicans [27] = assay: Antifungal activity against Candida albicans ATCC 10231 after 24 to 72 hrs by broth microdilution method; assay type: functional; method in brief: as §5
Candida albicans [28] = assay: Antifungal activity against Candida albicans ATCC 90028 after 24 to 72 hrs by broth microdilution method; assay type: functional; method in brief: as §5
[29] = Antifungal activity against Exophiala jeanselmei 03-200268 after 24 to 72 hrs by broth microdilution method; assay type: functional; method in brief: as §5
Aspergillus fumigatus [30] = assay: Antifungal activity against Aspergillus fumigatus 05-203114 after 48 to 72 hrs; assay type: functional; method in brief: as §1
Pichia kudriavzevii [31] = assay: Antifungal activity against Candida krusei 04-202328 after 48 to 72 hrs; assay type: functional
Method in brief: (§6)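 CLSI M27-A3 broth microdilution for yeasts in RPMI 1640 with L-glutamine and no bicarbonate, buffered with 0.165 M MOPS to pH 7.0. Compounds were dissolved in water and tested at 0.175–87.5 μM final, 35°C. MIC was read visually at 24–72 h as 100% inhibition versus growth control. For MFC, 30 μl from clear wells went onto SDA at 35°C for 48–72 h, reading the lowest concentration without colonies. Duplicates, two independent runs.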

Candida parapsilosis [32] = assay: Antifungal activity against Candida parapsilosis 04-202398 after 48 to 72 hrs; assay type: functional; conditions: Lodderomyces parapsilosis; method in brief: as §6
Cryptococcus neoformans [33] = assay: Antifungal activity against Cryptococcus neoformans 05-202523 after 48 to 72 hrs; assay type: functional; method in brief: as §3
Scedosporium apiospermum [34] = assay: Antifungal activity against Scedosporium apiospermum 05-203100 after 48 to 72 hrs; assay type: functional; conditions: in the assay text read “for up to 7 days” for “after 48 to 72 hrs”; method in brief: as §2
Nakaseomyces glabratus [35] = assay: Antifungal activity against Candida glabrata 04-202345 after 48 to 72 hrs; assay type: functional; method in brief: as §3

Structure (SMILES)	MFC (Rhizopus arrhizus [3]) [µg/mL]	MIC (Exophiala spinifera [6]) [µg/mL]	MIC (Fusarium solani) [µg/mL]	MIC [7] [µg/mL]	MIC (Rhizopus arrhizus [8]) [µg/mL]	MFC (Candida parapsilosis [9]) [µg/mL]	MIC (Aspergillus fumigatus [10]) [µg/mL]	MIC (Aspergillus flavus [11]) [µg/mL]	MIC (Aspergillus flavus [12]) [µg/mL]	MIC (Aspergillus terreus [13]) [µg/mL]	MIC (Lomentospora prolificans [14]) [µg/mL]	MIC (Scedosporium apiospermum [15]) [µg/mL]	MIC [16] [µg/mL]	MIC (Lichtheimia corymbifera) [µg/mL]	MIC (Aspergillus fumigatus [17]) [µg/mL]	MIC [18] [µg/mL]	MIC (Cryptococcus neoformans [19]) [µg/mL]	MIC (Cryptococcus neoformans [20]) [µg/mL]	MIC (Candida tropicalis) [µg/mL]	MIC (Nakaseomyces glabratus [21]) [µg/mL]	further results
CCCCCc1cccc[n+]1CCCCCCCCCCCC[n+]1ccccc1CCCCC.[Cl-].[Cl-]	5.9	0.37	23.7	> 47.3	2.96	1.48	> 47.3	> 47.3	> 47.3	0.74	1.48	1.48	47.3	> 47.3	> 47.3	1.48	47.3	5.9	0.74	0.37	MFC [1]: 2.96 µg/mL; MFC (Exophiala spinifera [2]): 0.74 µg/mL; MFC (Aspergillus terreus [4]): 1.48 µg/mL; MFC (Lomentospora prolificans [5]): 5.9 µg/mL; MIC (Candida parapsilosis [22]): 47.3 µg/mL; MIC (Pichia kudriavzevii [23]): 23.7 µg/mL; MIC (Pichia kudriavzevii [24]): 23.7 µg/mL; MIC (Candida parapsilosis [25]): 0.74 µg/mL; MIC (Pichia kudriavzevii [26]): 23.7 µg/mL; MIC (Candida albicans [27]): 1.48 µg/mL; MIC (Candida albicans [28]): 1.48 µg/mL; MIC [29]: 0.74 µg/mL
[Cl-].[Cl-].c1ccc(CCCc2cc[n+](CCCCCCCCCCCC[n+]3ccc(CCCc4ccccc4)cc3)cc2)cc1	1.74	1.74	27.9	> 55.8	0.87	1.74	13.9	55.8	> 55.8	1.74	> 55.8	> 55.8	27.9	> 55.8	27.9	1.74	27.9	1.74	0.87	0.87	MFC (Aspergillus fumigatus [30]): 55.8 µg/mL; MFC (Pichia kudriavzevii [31]): 27.9 µg/mL; MFC (Candida parapsilosis [32]): > 55.8 µg/mL; MIC (Candida parapsilosis [22]): 55.8 µg/mL; MIC (Pichia kudriavzevii [24]): 13.9 µg/mL; MIC (Candida parapsilosis [25]): 0.87 µg/mL; MIC (Pichia kudriavzevii [26]): 13.9 µg/mL; MIC (Candida albicans [27]): 1.74 µg/mL; MIC (Candida albicans [28]): 1.74 µg/mL; MIC [29]: 1.74 µg/mL
CC(C)(C)CCc1cc[n+](CCCCCCCCCCCC[n+]2ccc(CCC(C)(C)C)cc2)cc1.[Cl-].[Cl-]	25.3	0.79	> 50.7	> 50.7	6.3	3.2	> 50.7	> 50.7	> 50.7	50.7	1.58	6.3	> 50.7	> 50.7	> 50.7	1.58	25.3	1.58	1.58	0.79	MFC [1]: 3.2 µg/mL; MFC (Cryptococcus neoformans [33]): 50.7 µg/mL; MFC (Lomentospora prolificans [5]): 12.7 µg/mL; MFC (Scedosporium apiospermum [34]): 12.7 µg/mL; MIC (Candida parapsilosis [22]): 50.7 µg/mL; MIC (Pichia kudriavzevii [24]): 25.3 µg/mL; MIC (Candida parapsilosis [25]): 1.58 µg/mL; MIC (Pichia kudriavzevii [26]): 25.3 µg/mL; MIC (Candida albicans [27]): 3.2 µg/mL; MIC (Candida albicans [28]): 3.2 µg/mL; MFC (Nakaseomyces glabratus [35]): 1.58 µg/mL; MIC [29]: 1.58 µg/mL
